According to ChEMBL document CHEMBL1795269, “Novel (E)-5-styryl-2,2'-bithiophene derivatives as ligands for β-amyloid plaques” (Eur J Med Chem, 2011):
Calls of active or inactive are those of the source. No cut-off for these calls is given here.

Tests used:
[1] = Displacement of [125I]-TZDM from amyloid beta 1 to 42 after 2 hrs by gamma counting
Procedure, shortened: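 Aβ1-42 aggregated at 0.25 mg/mL in pH 7.4 buffer (10 mM sodium phosphate, 1 mM EDTA), 37 °C for 42 h with shaking. Fibrils (28 nM final) mixed with [125I]TZDM and inhibitor (10^-5 to 10^-10 M in EtOH) in PBS (0.2 M, pH 7.4). Incubated 2 h at 37 °C; nonspecific binding taken with 100 nM TZDM. Bound and free separated by vacuum filtration through glass fibre filters, washed with cold PBS containing 10% ethanol, then counted; Ki reported.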

[2] = species: Mus musculus; experiment: Binding affinity to amyloid beta in APP/PS1 transgenic C57 mouse brain at 1 uM after 10 mins by fluorescence assay; type: tissue-based
Procedure, shortened: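 Paraffin-embedded brain sections (10 μm) from APP/PS1 C57 transgenic mouse, deparaffinized through xylene and graded ethanol, then PBS (0.2 M, pH 7.4) 30 min. Sections incubated 10 min with compound (1 μM in 20% ethanol), washed with 50% ethanol and PBS. Confocal fluorescence read at excitation 405 nm, 505 nm long-pass. Plaques confirmed with thioflavin-S (1 μM) on adjacent sections.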

Row | Structure (SMILES) | Ki [1] | inhibition [1] | Activity [2]
1 | Brc1ccc(-c2ccc(/C=C/c3ccccc3)s2)s1 | 1.32 nM | Dose-dependent effect | –
2 | CC(C)(C)c1ccc(/C=C/c2ccc(-c3ccc(I)s3)s2)cc1 | 1.58 nM | Dose-dependent effect | –
3 | Clc1ccc(/C=C/c2ccc(-c3cccs3)s2)cc1 | 0.74 nM | Dose-dependent effect | –

The next molecules have a lower Ki [1] than those just listed; values first:

Row | Ki [1] | inhibition [1] | Activity [2] | Structure (SMILES)
4 | 0.55 nM | Dose-dependent effect | – | Fc1ccc(/C=C/c2ccc(-c3ccc(I)s3)s2)cc1
5 | 0.51 nM | Dose-dependent effect | – | Brc1ccc(-c2ccc(/C=C/c3ccc(I)cc3)s2)s1
6 | 0.36 nM | Dose-dependent effect | Active | CN(C)c1ccc(/C=C/c2ccc(-c3ccc(Br)s3)s2)cc1
7 | 0.24 nM | Dose-dependent effect | – | Ic1ccc(-c2ccc(/C=C/c3ccccc3)s2)s1
8 | 0.19 nM | Dose-dependent effect | – | Brc1ccc(/C=C/c2ccc(-c3ccc(I)s3)s2)cc1
